The values below come from ChEMBL document CHEMBL4325822, “Discovery of a tetrazolyl β-carboline with in vitro and in vivo osteoprotective activity under estrogen-deficient conditions” (Medchemcomm, 2018).

A short description of data set [1]: Increase in BMP2 mRNA expression in Sprague-Dawley rat calvarial osteoblasts at 100 pM by RT-PCR method relative to control. It counts as functional, Calvarial osteoblast. In short, it runs like this:
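Primary calvarial osteoblasts were lysed in TRIzol after treatment, and total RNA was extracted. Transcripts were quantified by real-time PCR using the comparative CT (ΔΔCT) method.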

The subject of data set [2] is Calvarial osteoblast. Description: Increase in BMP2 protein expression in Sprague-Dawley rat calvarial osteoblasts at 100 pM after 48 hrs by Western blot analysis. The data set is classed as functional, cell-based. The gist of the method:
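Rat calvarial osteoblasts at 60-70% confluence were treated 48 h. Whole-cell lysates were blotted, blocked in 5% milk, and probed with primary antibody overnight at 4 °C, then with HRP secondary and ECL detection. Densitometry was normalized to β-actin; fold change versus untreated cells, three independent experiments, mean ± SEM.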
For orientation: In western blotting, separated proteins are transferred to a membrane and probed.

The test system of data set [3] is Calvarial osteoblast. Put plainly: Increase in OCN protein expression in Sprague-Dawley rat calvarial osteoblasts at 100 pM after 48 hrs by Western blot analysis. It counts as functional, cell-based. The gist of the method: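 Rat calvarial osteoblasts (pooled 1–2-day pups, collagenase/dispase digests) at 60–70% confluence treated 48 h. Whole-cell lysates immunoblotted with primary antibody overnight at 4 °C, then HRP secondary, with ECL detection. Densitometry gives fold change normalized to β-actin versus untreated cells. Mean ± SEM of three independent experiments.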

Data set [4] in a line: Antioxidant activity assessed as DPPH radical scavenging activity at 250 ug/ml after 30 mins by spectrophotometric method relative to control. The data set is classed as functional. In short, it runs like this:
(§1)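 The compound was serially diluted from 1000 to 1.95 µg·ml⁻¹ and mixed 1:1 with DPPH in methanol. After 30 min at room temperature, absorbance was read at 517 nm. Scavenging (%) = [(Abc − Abs)/Abc] × 100, where Abc is DPPH without compound.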

Data set [5] can be described thus: Antioxidant activity assessed as DPPH radical scavenging activity at 500 ug/ml after 30 mins by spectrophotometric method relative to control. The data set is classed as functional. The gist of the method: as §1
A general note: The DPPH test is a chemical assay of radical scavenging.

The nature of data set [6]: Antioxidant activity assessed as DPPH radical scavenging activity at 1000 ug/ml after 30 mins by spectrophotometric method relative to control. The data set is classed as functional. The gist of the method:
as §1

Data set [7] can be described thus: Antioxidant activity assessed as DPPH radical scavenging activity at 1.95 ug/ml after 30 mins by spectrophotometric method relative to control. It counts as functional. In short, it runs like this: as §1
The nature of data set [8]: Antioxidant activity assessed as SNP-induced nitric oxide free radical scavenging activity at lower concentration after 150 mins by Griess reagent based method relative to control. The data set is classed as functional. The gist of the method:
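Serial dilutions (1000 to 1.95 µg·ml⁻¹) were mixed with sodium nitroprusside (10 mM) and incubated 150 min. An equal volume of Griess reagent was added, and absorbance was read at 546 nm. Percentage scavenging was calculated relative to the control without compound.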
In general terms: The Griess reaction detects nitrite, a stable product of nitric oxide.

The subject of data set [9] is Calvarial osteoblast. Description: Osteoprotective activity in Sprague-Dawley rat calvarial osteoblasts assessed as reduction in TNFalpha-induced apoptosis at 100 pM after 24 hrs by Annexin V/propidium iodide staining based FACS analysis relative to control. It counts as functional. Details: scale not given: the % may be the effect or the level left. In short, it runs like this: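 Osteoblasts at 50–60% confluence, serum-withdrawn 3 h. Then 24 h with TNFα in α-MEM with 0.5% FBS, with 10 nM E2 as comparator. Annexin-V-FITC/PI staining, analysed by flow cytometry.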

The subject of data set [10] is Rattus norvegicus. Put plainly: Antiosteoporotic activity in Sprague-Dawley rat model of OVX-induced bone loss assessed as protection against microarchitectural deterioration by measuring trabecular separation at 1 mg/kg, po via gavage for 12 weeks by microcomputed tomographic analysis (reference value: 1.31 +/- 0.06 millimeter). It counts as functional. The gist of the method: (§2)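 Adult female Sprague-Dawley rats were ovariectomized and left 12 weeks to become osteopenic. They then received 12 weeks of once-daily oral gavage (1% gum acacia vehicle) or subcutaneous estradiol, five days a week. Femurs were collected at sacrifice and scanned by micro-CT for BMD and trabecular microarchitecture. Ten rats per group; mean ± SEM.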

Data set [11] deals with Rattus norvegicus. Put plainly: Antiosteoporotic activity in Sprague-Dawley rat model of OVX-induced bone loss assessed as protection against microarchitectural deterioration by measuring trabecular number at 5 mg/kg, po via gavage for 12 weeks by microcomputed tomographic analysis (reference value: 0.56 +/- 0.06 /millimeter). The data set is classed as functional. In short, it runs like this:
as §2

Data set [12] has as its system Rattus norvegicus. Description: Antiosteoporotic activity in Sprague-Dawley rat model of OVX-induced bone loss assessed as mineral apposition rate at 1 mg/kg, po via gavage for 12 weeks by microcomputed tomographic analysis (reference value: 0.169 +/- 0.004 umeter/day). It counts as functional. The gist of the method: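 Female Sprague-Dawley rats, 10-12 weeks old, ten per group, were ovariectomized and left 12 weeks for osteopenia. They were then dosed once daily by oral gavage for 12 weeks in 1% gum acacia vehicle. The estradiol arm received 100 µg·kg⁻¹ subcutaneously five days a week. Tetracycline and calcein were given intraperitoneally at 20 mg·kg⁻¹ each. Femur cross-sections (50 µm) were imaged by fluorescence microscopy for MAR and BFR.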

In data set [13] the test system is Rattus norvegicus. Description: Antiosteoporotic activity in Sprague-Dawley rat model of OVX-induced bone loss assessed as increase in femoral bone strength by measuring energy at 5 mg/kg, po via gavage for 12 weeks by 3 point bending test (reference value: 46.27 +/- 4.36 mJ). The data set is classed as functional.
The subject of data set [14] is Rattus norvegicus. Put plainly: Antiosteoporotic activity in Sprague-Dawley rat model of OVX-induced bone loss assessed as increase in femoral bone strength by measuring stiffness at 5 mg/kg, po via gavage for 12 weeks by 3 point bending test (reference value: 122.07 +/- 12.18 N/mm). It counts as functional.
For data set [15], the system named is Rattus norvegicus. Description: Antiosteoporotic activity in Sprague-Dawley rat model of OVX-induced bone loss assessed as increase in mineralization at 1 to 5 mg/kg, po via gavage for 12 weeks measured 18 days post last dose by alizarin red-S staining based assay relative to control. It counts as functional. The gist of the method:
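After 12 weeks of in vivo treatment of ovariectomized rats, femoral bone marrow was flushed. It was cultured 18 days in differentiation medium (10 nM dexamethasone, 10 mM β-glycerophosphate, 50 µg·mL⁻¹ ascorbic acid). Mineralized nodules were stained with alizarin red-S, and the stain was extracted for quantitation.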

In data set [16] the test system is Rattus norvegicus. Description: Antiosteoporotic activity in Sprague-Dawley rat model of OVX-induced bone loss assessed as decrease in serum CTX level at 1 to 5 mg/kg, po via gavage for 12 weeks by ELISA. It counts as functional, organism-based. In short, it runs like this: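 Ovariectomy model as above: 12 weeks of osteopenia, then 12 weeks of daily gavage or subcutaneous estradiol. Serum was separated at autopsy, and CTX and PINP were measured by ELISA kits.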

Data set [17] deals with Rattus norvegicus. Put plainly: Upregulation of BMP2 mRNA expression in femur bone of Sprague-Dawley rat model of OVX-induced bone loss at 1 to 5 mg/kg, po via gavage for 12 weeks by qPCR analysis. The data set is classed as functional, organism-based. In short, it runs like this: (§3)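 Ovariectomized female SD rats, osteopenic after 12 weeks, dosed orally once daily for 12 weeks (1.0 or 5.0 mg·kg⁻¹·day⁻¹, 1% gum acacia vehicle); sham and OVX vehicle groups included. Femurs collected at sacrifice for qRT-PCR, analysed by the ΔΔCT method.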

The subject of data set [18] is Rattus norvegicus. Put plainly: Upregulation of OCN mRNA expression in femur bone of Sprague-Dawley rat model of OVX-induced bone loss at 1 to 5 mg/kg, po via gavage for 12 weeks by qPCR analysis. It counts as functional, organism-based. The gist of the method:
as §3

Data set [19] is described as follows: Toxicity in Sprague-Dawley rat model of OVX-induced bone loss assessed as uterine weight at 5 mg/kg, po via gavage for 12 weeks (reference value: 0.12 +/- 0.02 g). The data set is classed as organism-based. The note with it: in vivo, 2016 h.
Data set [20] is described as follows: Toxicity in Sprague-Dawley rat model of OVX-induced bone loss assessed as luminal epithelial height at 5 mg/kg, po via gavage for 12 weeks (reference value: 27.29 +/- 0.96 umeter). It counts as organism-based. The note with it: in vivo, 2016 h.

Active and inactive are the calls of the source. The rule behind the calls is not given here.

For `CCOC(=O)c1cc2c([nH]c3ccccc32)c(C(c2nnnn2C(C)(C)C)N2CCN(C)CC2)n1` (stereo not given), the “fold change (FC)” value in data set [1] is listed as 1.8 - 4.6; with Rattus norvegicus [15], 1.4 - 1.5. In addition, the outcome in the data set on Calvarial osteoblast [2], in the data set with Calvarial osteoblast [3], in the data set on Rattus norvegicus [16], in the data set with Rattus norvegicus [17] and with Rattus norvegicus [18] was Active. Moreover, the Activity in data set [4] amounted to 37.8%; in [5], 43.5%; in data set [6] it was 47.8%; in [7] it was 3.34%; in [8], 4.07%; in the data set with Calvarial osteoblast [9] it was 47%. In addition, the Activity is 0.73 mm in the data set on Rattus norvegicus [10]; 1.38 /millimeter with Rattus norvegicus [11]; 1.062 micrometer/day in the data set on Rattus norvegicus [12]; 60.87 mJ in the data set with Rattus norvegicus [13]; 146.6 N/mm in the data set with Rattus norvegicus [14]; 0.12 g in data set [19]. Further, in data set [20], the Activity was determined as 3.61 um.
